Assay [1] deals with L1210. Description: Percent of L1210 cells in the G2+M phase of the cell cycle at a compound concentration of 0.5 uM. The class given is functional, Mus musculus. In outline: (§1)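 L1210 cells (2.5 × 10⁵ cells/mL) were incubated for 21 h with compound at the stated concentration. Flow cytometry was run on 10⁴ cells per sample, and the percentage of cells in G2+M was recorded.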

The target of assay [2] is DNA topoisomerase II (Homo sapiens) (UniProt P11388+Q02880). The assay can be described thus: Inhibition of human DNA Topoisomerase II mediated DNA cleavage through the stabilization of transient DAN/topoisomerase II cleavage complex. The class given is protein assay. The method, boiled down: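 Supercoiled pBS DNA (0.1 μg) preincubated 15 min at 30 °C with drug at 50 μM in 50 mM Tris-HCl pH 7.5, 1 mM ATP, 120 mM KCl, 10 mM MgCl2, 0.5 mM DTT, 0.1 mM EDTA, BSA. Two units human topo II added, 30 min at 30 °C. SDS/proteinase K digestion 30 min at 55 °C. 1% agarose gel with ethidium bromide; linear DNA percentage read, mean of three independent experiments.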

Assay [3] relates to L1210. Description: Inhibitory concentration required to reduce 50 percent L1210 cell growth. Particulars: Mus musculus. The class given is functional, cell-based. In outline:
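L1210 cells were grown in RPMI 1640 with 10% fetal calf serum, 2 mM glutamine, antibiotics and 10 mM HEPES (pH 7.4). Cells were exposed to compound for 48 h. MTT was then added for 4 h at 37 °C, and formazan was dissolved in DMSO and read at 540 nm. IC50 is the concentration reducing OD by 50%, from linear regression on the linear part of the curve. Triplicate.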

The subject of assay [4] is L1210. The assay can be described thus: Percent of L1210 cells in the G2+M phase of the cell cycle at a compound concentration of 0.2 uM. The class given is functional, Mus musculus. The method, boiled down:
as §1

The subject of assay [5] is L1210. Description: Percent of L1210 cells in the G2+M phase of the cell cycle at a compound concentration of 2.5 uM. The format is functional, Mus musculus. The method, boiled down:
as §1

Assay [6] has as its system P388. Description: Antitumor activity against P388 leukemia at dose range of 3.12-50 mg/kg on day 1, activity expressed as maximum tolerated dose. The format is functional, Mus musculus.
The subject of assay [7] is P388. The assay can be described thus: Evaluated for long-term survivors scored at day 60; 0/6. The class given is functional, Mus musculus.
Assay [8] concerns P388. Description: Median survival time of treated animals/median survival time of control animals. The format is functional, Mus musculus.
Assay [9] relates to P388. The assay can be described thus: Antitumor activity against P388 leukemia at dose range of 1.56-25 mg/kg on day 1, activity expressed as maximum tolerated dose. The class given is functional, Mus musculus.
Another assay deals with A549. Description: Antitumor activity against A549 non small cell carcinoma at dose range of 3.12-12.5 mg/kg on day 14, 21, 28; activity expressed as maximum tolerated dose. The format is functional, Homo sapiens. The method, boiled down:
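A549 human lung tumour cells were implanted orthotopically, 10⁶ cells through the chest wall into the left pleural space of anaesthetised BALB/C nude mice. Once tumours were established, drug was given iv on days 14, 21 and 28 after tumour cell injection. The endpoint was life span, expressed as T/C (%) = median survival time of treated/control × 100. MTD was the dose causing no toxic death and/or no weight loss >20%.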

For assay [10], the system named is L1210. The assay can be described thus: Percent of L1210 cells in the G2+M phase of the cell cycle at a compound concentration of 0.25 uM. The class given is functional, Mus musculus. The method, boiled down:
as §1

The subject of assay [11] is L1210. Description: Percent of L1210 cells in the G2+M phase of the cell cycle at a compound concentration of 10 uM. The class given is functional, Mus musculus. The method, boiled down:
as §1

Values joined by “and” are separate entries in the source; they are usually repeats but may differ in a detail not shown here. Equal entries are not always repeated.

In general, IC50 refers to the concentration at which inhibition is half-maximal. A high value points to lower potency. Regarding `COc1cc([C@@H]2c3cc4c(cc3[C@@H](NS(=O)(=O)c3ccc(N=[N+]=[N-])cc3)[C@H]3COC(=O)[C@H]23)OCO4)cc(OC)c1O`, the Effect in the assay on L1210 [1] was found to be 69%. For the same compound, the Activity in [2] turned out to be 9. The same compound yielded a 50% inhibitory concentration (IC50) with L1210 [3] of 210 nM.
Turning to `COc1cc([C@@H]2c3cc4c(cc3[C@@H](NS(C)(=O)=O)[C@H]3COC(=O)[C@H]23)OCO4)cc(OC)c1O`, in the assay with L1210 [1], the Effect is recorded as 77%. Besides, the Activity in assay [2] was 50. The compound also displayed a half-maximal inhibitory concentration (IC50) in the assay on L1210 [3] of 70 nM.
The compound `COc1cc([C@@H]2c3cc4c(cc3[C@@H](NS(=O)(=O)c3ccc(N)cc3)[C@H]3COC(=O)[C@H]23)OCO4)cc(OC)c1O` gave an Effect in the assay on L1210 [4] of 75%. Also, the Activity in [2] came to 0. Moreover, the concentration for half-maximal inhibition (IC50) in the assay on L1210 [3] turned out to be 340 nM.
Compound `COc1cc([C@@H]2c3cc4c(cc3[C@@H](NS(=O)(=O)CCCN=[N+]=[N-])[C@H]3COC(=O)[C@H]23)OCO4)cc(OC)c1O` had an Activity in [2] of 32. In addition, inhibition with L1210 [3] was half-maximal at 35 nM (IC50).
With `COc1cc([C@@H]2c3cc4c(cc3[C@@H](N=[N+]=[N-])[C@H]3COC(=O)[C@H]23)OCO4)cc(OC)c1O`, the Effect in the assay on L1210 [5] came to 61%. This compound also returned an Activity in [2] of 44. Besides, in the assay on L1210 [3], the IC50 is 570 nM.
The term T/C denotes the result in the treated group divided by that in the control group, in per cent. For `COc1cc([C@@H]2c3cc4c(cc3[C@@H](NS(=O)(=O)c3cccs3)[C@H]3COC(=O)[C@H]23)OCO4)cc(OC)c1O`, the Effect in the assay with L1210 [1] was determined as 71%. In the assay on P388 [6], this compound returned an MTD of 12.5. For the same compound, the Activity in assay [2] amounted to 9. The LTS in the assay on P388 [7] is recorded as 0. It took 170 nM to reach half-maximal inhibition with L1210 [3] (IC50). Further, the T/C in the assay with P388 [8] is reported as 102%.
Regarding `CCN(CC)S(=O)(=O)N[C@@H]1c2cc3c(cc2[C@@H](c2cc(OC)c(O)c(OC)c2)[C@H]2C(=O)OC[C@@H]21)OCO3`, the MTD in the assay with P388 [9] is reported as 25; in the assay with A549, 6.25. In [2], this compound gave an Activity of 24. For the same compound, the LTS in the assay on P388 [7] is 0. Moreover, the concentration for half-maximal inhibition (IC50) in the assay with L1210 [3] was determined as 83 nM. Besides, in the assay on P388 [8], the T/C is 106% and 120%. This compound returned an Effect in the assay on L1210 [10] of 86%.
As for `COc1cc([C@@H]2c3cc4c(cc3[C@@H](NS(=O)(=O)c3sc(NC(C)=O)nc3C)[C@H]3COC(=O)[C@H]23)OCO4)cc(OC)c1O`, in the assay with L1210 [11], the Effect turned out to be 68%. This compound also showed an Activity in assay [2] of 7. The IC50 with L1210 [3] stood at 3600 nM.
On to `COc1cc([C@@H]2c3cc4c(cc3[C@@H](NS(=O)(=O)CCCCl)[C@H]3COC(=O)[C@H]23)OCO4)cc(OC)c1O`, for which the Activity in assay [2] came out at 14. In the assay with L1210 [3], this compound came in with a half-maximal inhibitory concentration (IC50) of 45 nM. In the assay on L1210 [10], this compound came in with an Effect of 66%.
With `CCCCN(CCCC)S(=O)(=O)N[C@@H]1c2cc3c(cc2[C@@H](c2cc(OC)c(O)c(OC)c2)[C@H]2C(=O)OC[C@@H]21)OCO3`, the Effect in the assay on L1210 [5] is 60%. In assay [2], the Activity is 0. In the assay with L1210 [3], this compound gave an IC50 of 510 nM.

These data come from ChEMBL document CHEMBL1149329, “Synthesis and biological activity of sulfonamide derivatives of epipodophyllotoxin” (J Med Chem, 2004).
